Measurements: ChEMBL document CHEMBL5058577, “EUbOPEN Chemogenomics Library 2 (Multiplex)” (2022)

Tested on: U2OS
Assay: Multiplex assay against U2OS
Format: toxicity, cell-based
Settings: human
Summary of the method: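 With compound added, live cells were imaged on a CQ1 microscope at 37°C and 5% CO2; staining with Hoechst33342, BioTracker Green Microtubule Cytoskeleton Dye, MitoTracker Red and Annexin V Alexa Fluor 680 had been done at seeding. The CellPathfinder machine-learning gating scheme split cells into Hoechst high-intensity objects or normal cells, normal cells into healthy, pyknosed or fragmented nuclei, and pyknosed cells into mitotic or apoptotic. The tubulin, mitochondrial-mass and membrane-permeability phenotypes are per cents of healthy-nucleus cells.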

[1] = 12 h, 1 µM, compound concentration 1 uM, replicate 1
[2] = 12 h, 1 µM, compound concentration 1 uM, replicate 2
[3] = 12 h, 10 µM, compound concentration 10 uM, replicate 1
[4] = 12 h, 10 µM, compound concentration 10 uM, replicate 2
[5] = 24 h, 1 µM, compound concentration 1 uM, replicate 1
[6] = 24 h, 1 µM, compound concentration 1 uM, replicate 2
[7] = 24 h, 10 µM, compound concentration 10 uM, replicate 1
[8] = 24 h, 10 µM, compound concentration 10 uM, replicate 2
[9] = 48 h, 1 µM, compound concentration 1 uM, replicate 1
[10] = 48 h, 1 µM, compound concentration 1 uM, replicate 2
[11] = 48 h, 10 µM, compound concentration 10 uM, replicate 1
[12] = 48 h, 10 µM, compound concentration 10 uM, replicate 2

Compound: O=C(O)CCC/C=C\CC1C(O)CC(O)C1/C=C/C(O)COc1cccc(Cl)c1 (centres undefined) [CLOPROSTENOL]
- Population Apoptotic (%) [1]: 77%
- Population Fragmented Nuclei (%) [1]: 30%
- Population Healthy Nuclei (%) [1]: 60%
- Population Hoechst High Intensity Objects (%) [1]: 3%
- Population Membrane Permeable-Phenotype (%) [1]: 2%
- Population Mitochondria Different-Phenotype (%) [1]: 0%
- Population Mitotic Cells (%) [1]: 22%
- Population Normal (%) [1]: 96%
- Population Pyknosed Nuclei (%) [1]: 9%
- Population Tubulin-Different-Phenotype (%) [1]: 1%
- Total Cell Count [1]: 201
- Population Apoptotic (%) [2]: 75%
- Population Fragmented Nuclei (%) [2]: 11%
- Population Healthy Nuclei (%) [2]: 82%
- Population Hoechst High Intensity Objects (%) [2]: 0%
- Population Membrane Permeable-Phenotype (%) [2]: 6%
- Population Mitochondria Different-Phenotype (%) [2]: 3%
- Population Mitotic Cells (%) [2]: 25%
- Population Normal (%) [2]: 100%
- Population Pyknosed Nuclei (%) [2]: 6%
- Population Tubulin-Different-Phenotype (%) [2]: 2%
- Total Cell Count [2]: 129
- Population Apoptotic (%) [3]: 92%
- Population Fragmented Nuclei (%) [3]: 28%
- Population Healthy Nuclei (%) [3]: 60%
- Population Hoechst High Intensity Objects (%) [3]: 2%
- Population Membrane Permeable-Phenotype (%) [3]: 8%
- Population Mitochondria Different-Phenotype (%) [3]: 1%
- Population Mitotic Cells (%) [3]: 7%
- Population Normal (%) [3]: 97%
- Population Pyknosed Nuclei (%) [3]: 10%
- Population Tubulin-Different-Phenotype (%) [3]: 3%
- Total Cell Count [3]: 272
- Population Apoptotic (%) [4]: 45%
- Population Fragmented Nuclei (%) [4]: 9%
- Population Healthy Nuclei (%) [4]: 81%
- Population Hoechst High Intensity Objects (%) [4]: 0%
- Population Membrane Permeable-Phenotype (%) [4]: 9%
- Population Mitochondria Different-Phenotype (%) [4]: 6%
- Population Mitotic Cells (%) [4]: 54%
- Population Normal (%) [4]: 100%
- Population Pyknosed Nuclei (%) [4]: 8%
- Total Cell Count [4]: 131
- Population Apoptotic (%) [5]: 81%
- Population Fragmented Nuclei (%) [5]: 24%
- Population Healthy Nuclei (%) [5]: 63%
- Population Hoechst High Intensity Objects (%) [5]: 1%
- Population Membrane Permeable-Phenotype (%) [5]: 4%
- Population Mitochondria Different-Phenotype (%) [5]: 2%
- Population Mitotic Cells (%) [5]: 18%
- Population Normal (%) [5]: 98%
- Population Pyknosed Nuclei (%) [5]: 11%
- Population Tubulin-Different-Phenotype (%) [5]: 2%
- Total Cell Count [5]: 237
- Population Apoptotic (%) [6]: 75%
- Population Fragmented Nuclei (%) [6]: 15%
- Population Healthy Nuclei (%) [6]: 77%
- Population Hoechst High Intensity Objects (%) [6]: 0%
- Population Membrane Permeable-Phenotype (%) [6]: 6%
- Population Mitotic Cells (%) [6]: 25%
- Population Normal (%) [6]: 100%
- Population Pyknosed Nuclei (%) [6]: 7%
- Population Tubulin-Different-Phenotype (%) [6]: 4%
- Total Cell Count [6]: 157
- Population Apoptotic (%) [7]: 90%
- Population Fragmented Nuclei (%) [7]: 23%
- Population Healthy Nuclei (%) [7]: 66%
- Population Hoechst High Intensity Objects (%) [7]: 2%
- Population Membrane Permeable-Phenotype (%) [7]: 7%
- Population Mitochondria Different-Phenotype (%) [7]: 2%
- Population Mitotic Cells (%) [7]: 10%
- Population Normal (%) [7]: 97%
- Population Pyknosed Nuclei (%) [7]: 10%
- Population Tubulin-Different-Phenotype (%) [7]: 3%
- Total Cell Count [7]: 306
- Population Apoptotic (%) [8]: 70%
- Population Fragmented Nuclei (%) [8]: 11%
- Population Healthy Nuclei (%) [8]: 82%
- Population Hoechst High Intensity Objects (%) [8]: 0%
- Population Membrane Permeable-Phenotype (%) [8]: 11%
- Population Mitochondria Different-Phenotype (%) [8]: 4%
- Population Mitotic Cells (%) [8]: 30%
- Population Normal (%) [8]: 100%
- Population Pyknosed Nuclei (%) [8]: 5%
- Population Tubulin-Different-Phenotype (%) [8]: 4%
- Total Cell Count [8]: 177
- Population Apoptotic (%) [9]: 89%
- Population Fragmented Nuclei (%) [9]: 20%
- Population Healthy Nuclei (%) [9]: 70%
- Population Hoechst High Intensity Objects (%) [9]: 1%
- Population Membrane Permeable-Phenotype (%) [9]: 2%
- Population Mitochondria Different-Phenotype (%) [9]: 1%
- Population Mitotic Cells (%) [9]: 10%
- Population Normal (%) [9]: 98%
- Population Pyknosed Nuclei (%) [9]: 8%
- Population Tubulin-Different-Phenotype (%) [9]: 0%
- Total Cell Count [9]: 344
- Population Apoptotic (%) [10]: 81%
- Population Fragmented Nuclei (%) [10]: 11%
- Population Healthy Nuclei (%) [10]: 81%
- Population Hoechst High Intensity Objects (%) [10]: 0%
- Population Membrane Permeable-Phenotype (%) [10]: 6%
- Population Mitochondria Different-Phenotype (%) [10]: 3%
- Population Mitotic Cells (%) [10]: 18%
- Population Normal (%) [10]: 99%
- Population Pyknosed Nuclei (%) [10]: 7%
- Population Tubulin-Different-Phenotype (%) [10]: 2%
- Total Cell Count [10]: 229
- Population Apoptotic (%) [11]: 91%
- Population Fragmented Nuclei (%) [11]: 18%
- Population Healthy Nuclei (%) [11]: 67%
- Population Hoechst High Intensity Objects (%) [11]: 3%
- Population Membrane Permeable-Phenotype (%) [11]: 6%
- Population Mitochondria Different-Phenotype (%) [11]: 1%
- Population Mitotic Cells (%) [11]: 8%
- Population Normal (%) [11]: 96%
- Population Pyknosed Nuclei (%) [11]: 14%
- Population Tubulin-Different-Phenotype (%) [11]: 4%
- Total Cell Count [11]: 396
- Population Apoptotic (%) [12]: 84%
- Population Fragmented Nuclei (%) [12]: 12%
- Population Healthy Nuclei (%) [12]: 82%
- Population Hoechst High Intensity Objects (%) [12]: 2%
- Population Membrane Permeable-Phenotype (%) [12]: 10%
- Population Mitochondria Different-Phenotype (%) [12]: 2%
- Population Mitotic Cells (%) [12]: 15%
- Population Normal (%) [12]: 97%
- Population Pyknosed Nuclei (%) [12]: 5%
- Total Cell Count [12]: 246
